{"source": "ChEMBL document CHEMBL5303300", "about": "“EUbOPEN Chemogenomics Library - Multiplex” (2023)", "key": {"[1]": {"system": "HEK-293T", "experiment": "Multiplex assay against HEK293T", "assay_type": "toxicity, cell-based", "conditions": "human, number of replicates 2", "procedure,_shortened": "(§1)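 Tubulin, mitochondrial-mass and membrane-permeability phenotypes are per cents of healthy-nucleus cells. Cells were gated by CellPathfinder machine learning into Hoechst high-intensity objects or normal cells, normal cells into healthy, pyknosed or fragmented nuclei, and pyknosed cells into mitotic or apoptotic. Before that, live cells stained at seeding with Hoechst33342, BioTracker Green Microtubule Cytoskeleton Dye, MitoTracker Red and Annexin V Alexa Fluor 680 were imaged on a CQ1 microscope at 37°C and 5% CO2 after compound addition.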"}, "[2]": {"system": "U2OS", "experiment": "Multiplex assay against U2OS", "assay_type": "toxicity, cell-based", "conditions": "human, number of replicates 2", "procedure,_shortened": "as §1"}, "[3]": {"conditions": "24 h, 1 µM, compound concentration 1 uM"}, "[4]": {"conditions": "24 h, 10 µM, compound concentration 10 uM"}, "[5]": {"conditions": "48 h, 1 µM, compound concentration 1 uM"}, "[6]": {"conditions": "48 h, 10 µM, compound concentration 10 uM"}, "[7]": {"conditions": "12 h, 1 µM, compound concentration 1 uM"}, "[8]": {"conditions": "12 h, 10 µM, compound concentration 10 uM"}}, "note": "Values joined by “and” are separate entries in the source; they are usually repeats but may differ in a detail not shown here. Identical values can stand only once."}
{"smiles": "Cn1cc(-c2ccc(N(C(=O)NCc3ccccc3)[C@H]3CC[C@H](Nc4ccc(C#N)cn4)CC3)cc2)ccc1=O", "values": [{"measurement": "Population Mitotic Cells (%)", "setting": "[1]; [3]", "result": "65% and 68%"}, {"measurement": "Population Normal (%)", "setting": "[1]; [3]", "result": "91% and 93%"}, {"measurement": "Population Pyknosed Nuclei (%)", "setting": "[1]; [3]", "result": "7% and 8%"}, {"measurement": "Population Tubulin-Different-Phenotype (%)", "setting": "[1]; [3]", "result": "33% and 30%"}, {"measurement": "Total Cell Count", "setting": "[1]; [3]", "result": "908 and 972"}, {"measurement": "Population Apoptotic (%)", "setting": "[1]; [4]", "result": "55% and 37%"}, {"measurement": "Population Fragmented Nuclei (%)", "setting": "[1]; [4]", "result": "4% and 9%"}, {"measurement": "Population Healthy Nuclei (%)", "setting": "[1]; [4]", "result": "86% and 77%"}, {"measurement": "Population Hoechst High Intensity Objects (%)", "setting": "[1]; [4]", "result": "12% and 11%"}, {"measurement": "Population Membrane Permeable-Phenotype (%)", "setting": "[1]; [4]", "result": "3% and 7%"}, {"measurement": "Population Mitochondria Different-Phenotype (%)", "setting": "[1]; [4]", "result": "42% and 52%"}, {"measurement": "Population Mitotic Cells (%)", "setting": "[1]; [4]", "result": "44% and 62%"}, {"measurement": "Population Normal (%)", "setting": "[1]; [4]", "result": "87% and 88%"}, {"measurement": "Population Pyknosed Nuclei (%)", "setting": "[1]; [4]", "result": "9% and 12%"}, {"measurement": "Population Tubulin-Different-Phenotype (%)", "setting": "[1]; [4]", "result": "91% and 90%"}, {"measurement": "Total Cell Count", "setting": "[1]; [4]", "result": "478 and 532"}, {"measurement": "Population Apoptotic (%)", "setting": "[1]; [5]", "result": "9% and 8%"}, {"measurement": "Population Fragmented Nuclei (%)", "setting": "[1]; [5]", "result": "10% and 11%"}, {"measurement": "Population Healthy Nuclei (%)", "setting": "[1]; [5]", "result": 85, "unit": "%"}, {"measurement": "Population Hoechst High Intensity Objects (%)", "setting": "[1]; [5]", "result": 9, "unit": "%"}, {"measurement": "Population Membrane Permeable-Phenotype (%)", "setting": "[1]; [5]", "result": 6, "unit": "%"}, {"measurement": "Population Mitochondria Different-Phenotype (%)", "setting": "[1]; [5]", "result": "1% and 0%"}, {"measurement": "Population Mitotic Cells (%)", "setting": "[1]; [5]", "result": "90% and 91%"}, {"measurement": "Population Normal (%)", "setting": "[1]; [5]", "result": 90, "unit": "%"}, {"measurement": "Population Pyknosed Nuclei (%)", "setting": "[1]; [5]", "result": 3, "unit": "%"}, {"measurement": "Population Tubulin-Different-Phenotype (%)", "setting": "[1]; [5]", "result": "14% and 16%"}, {"measurement": "Total Cell Count", "setting": "[1]; [5]", "result": "2214 and 2329"}, {"measurement": "Population Apoptotic (%)", "setting": "[1]; [6]", "result": "43% and 56%"}, {"measurement": "Population Fragmented Nuclei (%)", "setting": "[1]; [6]", "result": "7% and 3%"}, {"measurement": "Population Healthy Nuclei (%)", "setting": "[1]; [6]", "result": "79% and 86%"}, {"measurement": "Population Hoechst High Intensity Objects (%)", "setting": "[1]; [6]", "result": "10% and 13%"}, {"measurement": "Population Membrane Permeable-Phenotype (%)", "setting": "[1]; [6]", "result": "5% and 2%"}, {"measurement": "Population Mitochondria Different-Phenotype (%)", "setting": "[1]; [6]", "result": "39% and 30%"}, {"measurement": "Population Mitotic Cells (%)", "setting": "[1]; [6]", "result": "56% and 43%"}, {"measurement": "Population Normal (%)", "setting": "[1]; [6]", "result": "89% and 86%"}, {"measurement": "Population Pyknosed Nuclei (%)", "setting": "[1]; [6]", "result": "12% and 9%"}, {"measurement": "Population Tubulin-Different-Phenotype (%)", "setting": "[1]; [6]", "result": "74% and 66%"}, {"measurement": "Total Cell Count", "setting": "[1]; [6]", "result": "578 and 533"}, {"measurement": "Population Apoptotic (%)", "setting": "[2]; [7]", "result": "50% and 60%"}, {"measurement": "Population Healthy Nuclei (%)", "setting": "[2]; [7]", "result": "48% and 86%"}, {"measurement": "Population Hoechst High Intensity Objects (%)", "setting": "[2]; [7]", "result": 0, "unit": "%"}, {"measurement": "Population Membrane Permeable-Phenotype (%)", "setting": "[2]; [7]", "result": "0% and 3%"}, {"measurement": "Population Mitochondria Different-Phenotype (%)", "setting": "[2]; [7]", "result": "5% and 3%"}, {"measurement": "Population Mitotic Cells (%)", "setting": "[2]; [7]", "result": "50% and 39%"}, {"measurement": "Population Normal (%)", "setting": "[2]; [7]", "result": 100, "unit": "%"}, {"measurement": "Population Pyknosed Nuclei (%)", "setting": "[2]; [7]", "result": "14% and 12%"}, {"measurement": "Population Tubulin-Different-Phenotype (%)", "setting": "[2]; [7]", "result": "55% and 75%"}, {"measurement": "Population Apoptotic (%)", "setting": "[2]; [8]", "result": "93% and 59%"}, {"measurement": "Population Fragmented Nuclei (%)", "setting": "[2]; [8]", "result": "16% and 12%"}, {"measurement": "Population Healthy Nuclei (%)", "setting": "[2]; [8]", "result": "41% and 57%"}, {"measurement": "Population Hoechst High Intensity Objects (%)", "setting": "[2]; [8]", "result": 0, "unit": "%"}, {"measurement": "Population Membrane Permeable-Phenotype (%)", "setting": "[2]; [8]", "result": "20% and 21%"}, {"measurement": "Population Mitochondria Different-Phenotype (%)", "setting": "[2]; [8]", "result": "33% and 16%"}, {"measurement": "Population Normal (%)", "setting": "[2]; [8]", "result": "100% and 99%"}, {"measurement": "Population Pyknosed Nuclei (%)", "setting": "[2]; [8]", "result": "41% and 30%"}, {"measurement": "Population Tubulin-Different-Phenotype (%)", "setting": "[2]; [8]", "result": "40% and 48%"}, {"measurement": "Population Apoptotic (%)", "setting": "[2]; [3]", "result": "66% and 60%"}, {"measurement": "Population Healthy Nuclei (%)", "setting": "[2]; [3]", "result": "40% and 87%"}, {"measurement": "Population Hoechst High Intensity Objects (%)", "setting": "[2]; [3]", "result": 0, "unit": "%"}, {"measurement": "Population Membrane Permeable-Phenotype (%)", "setting": "[2]; [3]", "result": "0% and 3%"}, {"measurement": "Population Mitochondria Different-Phenotype (%)", "setting": "[2]; [3]", "result": "0% and 1%"}, {"measurement": "Population Mitotic Cells (%)", "setting": "[2]; [3]", "result": "33% and 40%"}, {"measurement": "Population Normal (%)", "setting": "[2]; [3]", "result": "100% and 99%"}, {"measurement": "Population Pyknosed Nuclei (%)", "setting": "[2]; [3]", "result": "19% and 9%"}, {"measurement": "Population Tubulin-Different-Phenotype (%)", "setting": "[2]; [3]", "result": "63% and 79%"}, {"measurement": "Population Apoptotic (%)", "setting": "[2]; [4]", "result": "90% and 75%"}, {"measurement": "Population Fragmented Nuclei (%)", "setting": "[2]; [4]", "result": "8% and 11%"}, {"measurement": "Population Healthy Nuclei (%)", "setting": "[2]; [4]", "result": 31, "unit": "%"}, {"measurement": "Population Hoechst High Intensity Objects (%)", "setting": "[2]; [4]", "result": 0, "unit": "%"}, {"measurement": "Population Membrane Permeable-Phenotype (%)", "setting": "[2]; [4]", "result": "36% and 21%"}, {"measurement": "Population Mitochondria Different-Phenotype (%)", "setting": "[2]; [4]", "result": "27% and 46%"}, {"measurement": "Population Mitotic Cells (%)", "setting": "[2]; [4]", "result": "9% and 24%"}, {"measurement": "Population Normal (%)", "setting": "[2]; [4]", "result": "100% and 99%"}, {"measurement": "Population Pyknosed Nuclei (%)", "setting": "[2]; [4]", "result": "60% and 56%"}, {"measurement": "Population Tubulin-Different-Phenotype (%)", "setting": "[2]; [4]", "result": "36% and 69%"}, {"measurement": "Population Apoptotic (%)", "setting": "[2]; [5]", "result": "85% and 68%"}, {"measurement": "Population Healthy Nuclei (%)", "setting": "[2]; [5]", "result": "65% and 88%"}, {"measurement": "Population Hoechst High Intensity Objects (%)", "setting": "[2]; [5]", "result": 0, "unit": "%"}, {"measurement": "Population Membrane Permeable-Phenotype (%)", "setting": "[2]; [5]", "result": "2% and 1%"}, {"measurement": "Population Mitochondria Different-Phenotype (%)", "setting": "[2]; [5]", "result": 0, "unit": "%"}, {"measurement": "Population Mitotic Cells (%)", "setting": "[2]; [5]", "result": "14% and 31%"}, {"measurement": "Population Normal (%)", "setting": "[2]; [5]", "result": 100, "unit": "%"}, {"measurement": "Population Pyknosed Nuclei (%)", "setting": "[2]; [5]", "result": "11% and 8%"}, {"measurement": "Population Tubulin-Different-Phenotype (%)", "setting": "[2]; [5]", "result": "70% and 85%"}, {"measurement": "Population Apoptotic (%)", "setting": "[2]; [6]", "result": "78% and 88%"}, {"measurement": "Population Fragmented Nuclei (%)", "setting": "[2]; [6]", "result": "30% and 10%"}, {"measurement": "Population Healthy Nuclei (%)", "setting": "[2]; [6]", "result": "23% and 24%"}, {"measurement": "Population Hoechst High Intensity Objects (%)", "setting": "[2]; [6]", "result": "0% and 2%"}, {"measurement": "Population Membrane Permeable-Phenotype (%)", "setting": "[2]; [6]", "result": "40% and 37%"}, {"measurement": "Population Mitochondria Different-Phenotype (%)", "setting": "[2]; [6]", "result": "40% and 37%"}, {"measurement": "Population Mitotic Cells (%)", "setting": "[2]; [6]", "result": "21% and 11%"}, {"measurement": "Population Normal (%)", "setting": "[2]; [6]", "result": "100% and 97%"}, {"measurement": "Population Pyknosed Nuclei (%)", "setting": "[2]; [6]", "result": "45% and 65%"}, {"measurement": "Population Tubulin-Different-Phenotype (%)", "setting": "[2]; [6]", "result": "40% and 52%"}]}
